One may read the inhibition as the drop in the measured response relative to a control, in per cent.

Structures are written as SMILES. Activity calls are given as the source filed them.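 The calls were made as follows, unless noted: active = a full or partial loss of lipid-probe fluorescence in the fish gall bladder, intestine or both, judged by eye; inactive = no fluorescence loss, or compound toxic to the fish.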

The text below walks through data of PubChem BioAssay.

Assay [1] in a line: inhibitors of TNFa-induced NFkB p65 translocation, primary screen, imaging, HUVEC, MLSMR starter and 10KST1 sets (AID 438;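 active = inhibition above 20% together with a positive visual image hit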;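 also: compound added about 3h40 before a 20 min TNFalpha stimulation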;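 as to inhibition: signal is the nuclear over cytoplasmic p65 intensity ratio per well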). As to conditions: HUVEC TNFa-induced p65 nuclear translocation; cell count: measured here: nuclei count (cytotoxicity indicator), at 2.08 µM; inhibition: at 2 µM, stronger effect = higher value, 0% TNFa-plus-vehicle, 100% no-TNFa wells.
Assay [2] can be described thus: endothelial E-selectin expression blockers – imaging, HUVEC, immunofluorescence, MLSMR starter and 10KST1 sets, primary screen (AID 487;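 active = visually confirmed hit in the image check and inhibition above 20%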;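 as to inhibition: signal is fraction of cell area covered by stained E-selectin grains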;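 as to nuclei count: 100% = median nuclei count of all wells on the same plate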). As to conditions: HUVEC TNFalpha-induced E-selectin immunofluorescence imaging, at 2 µM; inhibition: stronger effect = higher value; nuclei count: measured here: cell number, toxicity.
The nature of assay [3]: Primary imaging screen for DUSP6 inhibitors that restore phospho-Erk in transfected HeLa cells, chemical complementation (AID 609;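 active = compounds giving at least 50% inhibition in the cell-based MKP-3 phosphatase rescue imaging test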;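 as to inhibition: phospho-Erk level distribution per well compared with pooled transfected vehicle control wells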). As to conditions: HeLa MKP-3 transfected, phospho-Erk imaging KS statistic, at 10 µM, cells stimulated with TPA for 15 min.
Assay [4] deals with Dual specificity protein phosphatase 6 (Homo sapiens) (UniProt Q16828). The description is as above. Particulars: HeLa MKP-3 transfected, phospho-Erk imaging KS statistic; at 10 µM; stronger effect = higher value; cells stimulated with TPA for 15 min.
Sequence of Dual specificity protein phosphatase 6 (Homo sapiens) (Q16828 whole entry, looked up): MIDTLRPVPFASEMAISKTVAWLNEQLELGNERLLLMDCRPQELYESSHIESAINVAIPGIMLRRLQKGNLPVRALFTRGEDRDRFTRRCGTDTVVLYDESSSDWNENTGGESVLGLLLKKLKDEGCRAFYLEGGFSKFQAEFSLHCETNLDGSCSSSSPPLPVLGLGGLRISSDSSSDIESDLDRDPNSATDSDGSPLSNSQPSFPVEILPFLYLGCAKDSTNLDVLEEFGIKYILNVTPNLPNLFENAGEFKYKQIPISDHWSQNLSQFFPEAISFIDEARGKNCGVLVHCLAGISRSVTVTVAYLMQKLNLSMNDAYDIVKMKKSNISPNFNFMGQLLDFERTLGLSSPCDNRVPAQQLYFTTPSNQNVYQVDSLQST
Assay [5] addresses Voltage-gated potassium channel subunit beta-2 (Rattus norvegicus) (UniProt P62483). In words: inhibitors of rat Kvbeta2 reductase activity – biochemical, NADPH fluorescence, primary screen (AID 622;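 active = fluorescence slope higher than the sample average by over 3 SD, cut at about -0.22 in these data, passing the limit was not always enough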;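 also: slope of raw intensity against log time taken from 70 to 1610 s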). As to conditions: recombinant KvBeta, 4-cyanobenzaldehyde reduction, at 10 µM, stronger effect = higher value.
The target is the same in assay [6]. In words: enhancers of rat Kvbeta2 NADPH turnover – biochemical, NADPH fluorescence, primary screen (AID 623;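 active = NADPH fluorescence slope more negative than the mean of all samples by about 3 SD, 99.7% confidence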;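 also: fluorescence intensity change per second fitted from 20 to 320 s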). Particulars: Recombinant KvBeta, NADPH fluorescence decrease slope, 10 min; at 10 µM; stronger effect = lower value.
Assay [7] deals with Muscarinic acetylcholine receptor M4 (Homo sapiens) (UniProt P08173). Put plainly: M4-linked GIRK flux change, two-sided – cell-based, HEK293 M4/GIRK, thallium flux, BTC-AM, M4 allosteric agonist project, primary screen (AID 625;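 active = fluorescence slope after compound addition differing from the mean of all tested samples at 99.7% confidence, mostly higher but some lower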;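 also: thallium influx through GIRK channels coupled to M4 in HEK293 cells with BTC-AM dye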). As to conditions: at 10 µM, actives lie on both sides. Summed up:
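System: HEK293 cells with M4 receptor and GIRK channels | Incubation: Cells overnight at 37 °C, BTC-AM loading 1 h, reads 2 min total | Technique: Kinetic BTC-AM fluorescence sampled at 1 Hz, 10 s pre-addition baseline | Measure: Post-addition slope, 15–24 s, of baseline-normalized fluorescence | Control set: Carbachol positive, DMSO negative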

Assay [8] in a line: inhibitors of larval lipid processing in zebrafish, primary screen, whole organism, PED6 fluorescence, gall bladder and intestine (AID 686).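 Also: larvae 5 to 7 days old with five fish per well; signal comes from phospholipase A2 cleavage of quenched PED6 carried via bile; overnight exposure to compound and PED6 before scoring.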 Particulars: Zebrafish larvae PED6 lipid processing, fluorescence scoring; screened at 20 µM (by protocol). Summed up: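 Test system – live zebrafish larvae aged 5-7 days, whole organism · Buffer or medium – E3 fish medium · Reagent – quenched phospholipase substrate PED6, 100 nM final, ingested by larvae · Doses – 20 µM single dose · Incubation – overnight compound and PED6 incubation · Technique – visual fluorescence microscopy scoring of gall bladder, gut · Read-out basis – visual per-well fluorescence inhibition score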

The nature of assay [9]: loss of swimming-algae plug formation – whole organism, Chlamydomonas reinhardtii, WT vs cilia-less mutant, absorbance, 96-well, primary screen (AID 463189;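 active = inhibition at or above 50% relative to wild type and mutant plate controls; inactive = inhibition below 50%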;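 also: 0% = wild type cc124 cells in DMSO and 100% = ciliumless bld1 mutant cells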). As to conditions: Chlamydomonas reinhardtii gravitaxis, OD600 absorbance, 2 days; at 10 µM; stronger effect = higher value.
[10] abbreviates: measured here: cell density z-score.
Where [11] appears, read: measured here: nuclear c-Myc green intensity z-score.
Where [12] appears, read: measured here: nuclear pErk red intensity z-score, stronger effect = higher value.

Sequence of Voltage-gated potassium channel subunit beta-2 (Rattus norvegicus) (P62483 whole entry, looked up): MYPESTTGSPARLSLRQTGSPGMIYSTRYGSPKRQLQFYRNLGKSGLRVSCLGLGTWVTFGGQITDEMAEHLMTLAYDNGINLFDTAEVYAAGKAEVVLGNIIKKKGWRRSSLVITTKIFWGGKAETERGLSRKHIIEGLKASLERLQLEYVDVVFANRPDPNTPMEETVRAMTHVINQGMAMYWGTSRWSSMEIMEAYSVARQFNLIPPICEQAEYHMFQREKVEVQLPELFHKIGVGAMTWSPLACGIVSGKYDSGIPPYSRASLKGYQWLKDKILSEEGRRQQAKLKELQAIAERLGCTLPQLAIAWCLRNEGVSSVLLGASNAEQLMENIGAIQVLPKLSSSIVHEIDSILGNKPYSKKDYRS
Sequence of Muscarinic acetylcholine receptor M4 (Homo sapiens) (P08173 whole entry, looked up): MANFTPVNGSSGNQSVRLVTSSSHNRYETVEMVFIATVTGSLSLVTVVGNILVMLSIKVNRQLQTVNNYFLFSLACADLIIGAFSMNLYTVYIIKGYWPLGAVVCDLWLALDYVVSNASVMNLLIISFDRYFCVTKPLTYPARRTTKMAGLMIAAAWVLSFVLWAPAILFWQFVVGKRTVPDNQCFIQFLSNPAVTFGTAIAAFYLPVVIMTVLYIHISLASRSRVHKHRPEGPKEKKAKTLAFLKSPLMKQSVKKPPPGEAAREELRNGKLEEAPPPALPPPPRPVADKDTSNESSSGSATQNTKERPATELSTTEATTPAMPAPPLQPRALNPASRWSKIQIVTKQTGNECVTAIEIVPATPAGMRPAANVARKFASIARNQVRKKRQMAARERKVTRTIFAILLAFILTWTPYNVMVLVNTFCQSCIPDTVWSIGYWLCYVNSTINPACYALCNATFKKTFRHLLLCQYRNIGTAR

Regarding `COc1ccc(C(=O)c2oc3nc(C)cc(C)c3c2N)cc1`, the cell count in assay [1] came to 400. The inhibition is 3.1% (inactive) in assay [1], 7.4% (inactive) in assay [2], 19.4% (inactive) in assay [4] and 23.4% (inactive) in assay [9]. In addition, the nuclei count in [2] was determined as 117%. Moreover, the z-score is 1.15 in [3] (setting [10]), -1.17 in [3] (setting [11]) and -0.769 in assay [3] (setting [12]). The fluorescence slope in [5] was -0.379 (inactive); in [7], 0.00438 (inactive). Further, the NADPH fluorescence slope in assay [6] was -2e-05 (inactive). Also, in [8], the outcome was inactive.
For `CCC(CC)c1nc2cc(OC)c(OC)cc2c(=O)o1`, in assay [1], the cell count is 581. The inhibition in assay [1] was 0.1% (inactive); in [2] it was -54% (inactive); in [4], -4.59% (inactive); in [9], 0.563% (inactive). This molecule also returned a nuclei count in [2] of 126%. The values for the z-score in assay [3] (setting [10]), in assay [3] (setting [11]) and in assay [3] (setting [12]) were -1.01, -1.15 and 0.697, respectively. The fluorescence slope in assay [5] was -0.451 (inactive); in [7] it was 0.00503 (inactive). The NADPH fluorescence slope in assay [6] is -0.000112 (inactive). Besides, the molecule was called inactive in assay [8].
With `O=c1[nH]c2cnccc2n1-c1ccccc1`, in [1], the cell count worked out at 546. Further, the inhibition in assay [1] is 1.5% (inactive); in [2], -390% (inactive); in [4], 9.91% (inactive); in assay [9] it was -6.57% (inactive). The molecule also came in with a nuclei count in assay [2] of 162%. In addition, the z-score in assay [3] (setting [10]) was 1.25; in [3] (setting [11]), -0.89; in assay [3] (setting [12]), -1.07. The fluorescence slope in assay [5] is -0.404 (inactive); in [7], 0.00569 (inactive). Moreover, in assay [6], the NADPH fluorescence slope is -4.6e-05 (inactive). Besides, in [8], the outcome was inactive.
Regarding `CN1CCc2c(n(CC(O)CN3C(=O)c4ccccc4S3(=O)=O)c3ccccc23)C1=O` (stereo not given), the cell count in [1] was found to be 678. For the same molecule, the inhibition is -11.7% (inactive) in assay [1], -109% (inactive) in [2], 6.04% (inactive) in assay [4] and 6.44% (inactive) in [9]. In assay [2], this molecule showed a nuclei count of 158%. Also, the z-score in assay [3] (setting [10]) was 1.84; in assay [3] (setting [11]), -0.542; in assay [3] (setting [12]), -1.28. Besides, the values for the fluorescence slope in assay [5] and in assay [7] were -0.488 (inactive) and 0.00494 (inactive), respectively. In assay [6], the NADPH fluorescence slope is -3.3e-05 (inactive). Further, the molecule was classed as inactive in [8].
`COC(=O)CSCC(=O)Nc1cc2c(cc1C(C)=O)OCO2`: the cell count in assay [1] came to 333. Further, the inhibition was -6.3% (inactive) in assay [1], -95.3% (inactive) in assay [2], -4.78% (inactive) in assay [4] and 22.6% (inactive) in assay [9]. In [2], this molecule yielded a nuclei count of 76.4%. Besides, the z-score in [3] (setting [10]) was 0.0556; in assay [3] (setting [11]) it was -1.11; in assay [3] (setting [12]), 1.67. The figures for the fluorescence slope in assay [5] and in assay [7] were -0.452 (inactive) and 0.00475 (inactive), respectively. Besides, the NADPH fluorescence slope in [6] is 1.5e-05 (inactive). In addition, the outcome in assay [8] was inactive.
As to `CCOc1ccc(C2CC(c3ccccc3)Nc3nc(N)nn32)cc1` (stereo not given), the cell count in assay [1] is 364. In addition, the inhibition was -2.2% (inactive) in [1], -80.6% (inactive) in [2], 11.9% (inactive) in assay [4] and -15.5% (inactive) in [9]. This molecule yielded a nuclei count in assay [2] of 144%. Besides, the z-score in assay [3] (setting [10]) is 1.38; in assay [3] (setting [11]) it was -1.02; in [3] (setting [12]), 0.957. In addition, the fluorescence slope is -0.467 (inactive) in assay [5] and 0.00481 (inactive) in assay [7]. Further, the NADPH fluorescence slope in [6] was -0.000102 (inactive). Besides, in assay [8], the molecule was classed as inactive.
Take `Cc1ccccc1N1C(=O)C2ON(c3ccccc3)C(c3cccnc3)C2C1=O` (stereo not given): in assay [1], the cell count was determined as 541. In addition, the inhibition in [1] is -7% (inactive); in assay [2], 20.1% (inactive); in assay [4] it was 7.7% (inactive); in assay [9], -7.8% (inactive). In assay [2], this molecule displayed a nuclei count of 88.7%. In addition, the z-score is 1.39 in assay [3] (setting [10]), 0.945 in assay [3] (setting [11]) and -1.38 in assay [3] (setting [12]). In addition, the results for the fluorescence slope in assay [5] and in [7] were -0.502 (inactive) and 0.00555 (inactive), respectively. Further, in [6], the NADPH fluorescence slope was -4.4e-05 (inactive). Also, the outcome in assay [8] was inactive.
As for `Cc1cc(NC(CC(C)C)C(=O)O)nc(Cc2ccccc2)n1` (stereo not given), the cell count in assay [1] was 372. The inhibition in assay [1] was -2.8% (inactive); in [2], -117% (inactive); in assay [4], 5.42% (inactive); in assay [9], 0.592% (inactive). The molecule also returned a nuclei count in assay [2] of 188%. Besides, the figures for the z-score in assay [3] (setting [10]), in assay [3] (setting [11]) and in [3] (setting [12]) were -0.0865, -1.02 and 0.665, respectively. The results for the fluorescence slope in assay [5] and in assay [7] were -0.47 (inactive) and 0.00469 (inactive), respectively. Moreover, the NADPH fluorescence slope in assay [6] is -0.000155 (inactive). Moreover, in assay [8], the outcome was inactive.
As to `CCOC(=O)Cn1nc(C)c2ccccc2c1=O`, the cell count in assay [1] amounted to 579. Besides, the inhibition in assay [1] is -1.2% (inactive); in [2] it was -43.5% (inactive); in [4], 7.21% (inactive); in [9], -2.22% (inactive). The molecule further came in with a nuclei count in [2] of 154%. Besides, the z-score in assay [3] (setting [10]) is 1.29; in [3] (setting [11]), -0.0748; in [3] (setting [12]) it was 0.243. Moreover, the fluorescence slope in assay [5] was -0.515 (inactive); in [7], 0.00507 (inactive). The NADPH fluorescence slope in assay [6] is -0.000104 (inactive). For the same molecule, in assay [8], the molecule was classed as inactive.
With `Cc1ccc(S(=O)(=O)/C(C#N)=C/c2c(N3CCN(C)CC3)nc3ccccn3c2=O)cc1`, the cell count in assay [1] is 484. In addition, the inhibition in [1] is 6.4% (inactive); in assay [2] it was -211% (inactive); in assay [4], 1.04% (inactive); in assay [9], -9.76% (inactive). Besides, in assay [2], the nuclei count was found to be 173%. Also, the z-score in assay [3] (setting [10]) was 0.277; in assay [3] (setting [11]), -0.883; in assay [3] (setting [12]), 0.543. Also, the fluorescence slope in assay [5] is -0.454 (inactive); in [7], 0.0048 (inactive). For the same molecule, the NADPH fluorescence slope in [6] was -5.5e-05 (inactive). In addition, in [8], the molecule was classed as inactive.
